# Test results: ChEMBL document CHEMBL2434944, “Novel acetamidothiazole derivatives: synthesis and in vitro anticancer evaluation” (Eur J Med Chem, 2013)
# Tests used:
# [1] = Growth inhibition of human NCI-ADR-RES cells assessed as cell growth at 10^-5 M after 48 hrs by sulforhodamine B assay relative to control; assay type: functional; conditions: read-out: Activity
# Outline: (§1)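 NCI-60 single-dose screen at 10^-5 M. Cells grown in RPMI 1640 with 5% FBS and 2 mM L-glutamine, plated at 5,000–40,000 cells/well according to doubling time, and preincubated 24 h at 37°C, 5% CO2. Compound dissolved in DMSO and added. Exposure 48 h. Adherent cells fixed with cold TCA (10% final), suspension cells with 16% final TCA. Read-out is 0.4% SRB staining, dye solubilised in 10 mM Tris, absorbance at 515 nm. Percent growth is calculated against the time-zero plate and untreated control.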
# [2] = test system: U-251; assay: Growth inhibition of human U251 cells assessed as cell growth at 10^-5 M after 48 hrs by sulforhodamine B assay relative to control; assay type: functional; conditions: U-251, 48 h, read-out: Activity
# Outline: (§2)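 NCI-60 single-dose screen, 10^-5 M final. Cells grown in RPMI 1640 with 5% FBS and 2 mM L-glutamine, seeded at 5,000–40,000 cells/well by doubling time. Preincubated 24 h at 37°C, 5% CO2. Compound in DMSO, diluted in medium with gentamicin, then 48 h exposure. Fixed with cold TCA, SRB stained, A515 read. Percent growth vs untreated control, time-zero plate corrected.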
# [3] = Growth inhibition of human Hs 578T cells assessed as cell growth at 10^-5 M after 48 hrs by sulforhodamine B assay relative to control; assay type: functional; conditions: read-out: Activity; outline: as §1
# [4] = test system: COLO 205; assay: Growth inhibition of human COLO205 cells assessed as cell growth at 10^-5 M after 48 hrs by sulforhodamine B assay relative to control; assay type: functional; conditions: COLO 205, 48 h, read-out: Activity; outline: as §1
# [5] = test system: MDA-MB-435; assay: Growth inhibition of human MDA-MB-435 cells assessed as cell growth at 10^-5 M after 48 hrs by sulforhodamine B assay relative to control; assay type: functional; conditions: MDA-MB-435, 48 h, read-out: Activity; outline: as §1
# [6] = biological target: T1, Cathepsin K (Homo sapiens, UniProt P43235); assay: Inhibition of human cathepsin K
# T1 sequence (P43235 whole entry): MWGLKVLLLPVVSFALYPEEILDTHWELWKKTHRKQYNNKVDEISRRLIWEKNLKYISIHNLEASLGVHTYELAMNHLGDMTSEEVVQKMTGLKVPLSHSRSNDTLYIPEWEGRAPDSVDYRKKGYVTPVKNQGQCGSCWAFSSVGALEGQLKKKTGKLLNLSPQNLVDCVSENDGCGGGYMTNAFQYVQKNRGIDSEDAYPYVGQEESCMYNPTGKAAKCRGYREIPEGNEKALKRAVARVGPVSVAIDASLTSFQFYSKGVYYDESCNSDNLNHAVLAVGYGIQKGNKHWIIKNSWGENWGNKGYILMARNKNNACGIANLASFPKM
# [7] = test system: MOLT-4; assay: Growth inhibition of human MOLT4 cells assessed as cell growth at 10^-5 M after 48 hrs by sulforhodamine B assay relative to control; assay type: functional; conditions: MOLT-4, 48 h, read-out: Activity; outline: as §1
# [8] = test system: Malme-3M; assay: Growth inhibition of human MALME-3M cells assessed as cell growth at 10^-5 M after 48 hrs by sulforhodamine B assay relative to control; assay type: functional; conditions: read-out: Activity; outline: as §1
# [9] = test system: 786-0; assay: Growth inhibition of human 786-0 cells assessed as cell growth at 10^-5 M after 48 hrs by sulforhodamine B assay relative to control; assay type: functional; conditions: 786-0, 48 h, read-out: Activity; outline: as §1
# [10] = test system: HCT-15; assay: Growth inhibition of human HCT15 cells assessed as cell growth at 10^-5 M after 48 hrs by sulforhodamine B assay relative to control; assay type: functional; conditions: HCT-15, 48 h, read-out: Activity; outline: as §1
# [11] = biological target: T2, Leukotriene A-4 hydrolase (Homo sapiens, UniProt P09960); assay: Inhibition of human leukotriene A-4 hydrolase
# T2 sequence (P09960 whole entry): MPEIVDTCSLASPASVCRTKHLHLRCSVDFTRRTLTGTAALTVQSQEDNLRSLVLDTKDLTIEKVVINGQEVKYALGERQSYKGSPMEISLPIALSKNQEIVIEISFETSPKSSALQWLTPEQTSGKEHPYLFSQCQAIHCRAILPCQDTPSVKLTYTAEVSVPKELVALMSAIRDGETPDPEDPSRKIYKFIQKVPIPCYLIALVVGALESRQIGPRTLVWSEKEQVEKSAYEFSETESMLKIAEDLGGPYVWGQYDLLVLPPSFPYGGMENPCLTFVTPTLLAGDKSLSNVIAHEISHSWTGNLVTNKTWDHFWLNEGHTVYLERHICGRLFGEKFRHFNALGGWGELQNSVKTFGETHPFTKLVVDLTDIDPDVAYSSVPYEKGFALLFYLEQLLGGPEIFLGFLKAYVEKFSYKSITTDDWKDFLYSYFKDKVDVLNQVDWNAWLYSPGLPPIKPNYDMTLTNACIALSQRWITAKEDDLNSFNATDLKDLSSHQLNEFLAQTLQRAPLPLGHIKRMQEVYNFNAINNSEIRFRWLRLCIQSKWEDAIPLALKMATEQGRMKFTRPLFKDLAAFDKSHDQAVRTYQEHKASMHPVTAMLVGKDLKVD
# [12] = test system: NCI-H460; assay: Growth inhibition of human NCI-H460 cells assessed as cell growth at 10^-5 M after 48 hrs by sulforhodamine B assay relative to control; assay type: functional; conditions: NCI-H460, 48 h, read-out: Activity; outline: as §1
# [13] = test system: UACC-62; assay: Growth inhibition of human UACC62 cells assessed as cell growth at 10^-5 M after 48 hrs by sulforhodamine B assay relative to control; assay type: functional; conditions: UACC-62, 48 h, read-out: Activity; outline: as §2
# [14] = test system: K562; assay: Growth inhibition of human K562 cells assessed as cell growth at 10^-5 M after 48 hrs by sulforhodamine B assay relative to control; assay type: functional; conditions: K562, 48 h, read-out: Activity; outline: as §1
# [15] = biological target: T3, Vitamin D3 receptor (Homo sapiens, UniProt P11473); assay: Inhibition of human vitamin D3 receptor
# T3 sequence (P11473 whole entry): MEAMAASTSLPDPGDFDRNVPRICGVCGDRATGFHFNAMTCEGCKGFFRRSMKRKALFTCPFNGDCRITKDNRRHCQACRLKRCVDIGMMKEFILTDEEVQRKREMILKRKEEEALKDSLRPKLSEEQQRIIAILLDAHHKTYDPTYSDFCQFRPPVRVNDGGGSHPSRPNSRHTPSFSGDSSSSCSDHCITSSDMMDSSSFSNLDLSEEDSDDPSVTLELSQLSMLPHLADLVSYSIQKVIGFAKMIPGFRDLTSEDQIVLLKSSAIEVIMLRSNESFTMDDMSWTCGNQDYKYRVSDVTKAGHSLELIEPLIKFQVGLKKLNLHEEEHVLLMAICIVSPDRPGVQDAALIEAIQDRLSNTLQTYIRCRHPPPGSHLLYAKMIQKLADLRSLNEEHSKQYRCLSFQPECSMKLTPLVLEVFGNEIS
# [16] = test system: SN12C; assay: Growth inhibition of human SN12C cells assessed as cell growth at 10^-5 M after 48 hrs by sulforhodamine B assay relative to control; assay type: functional; conditions: read-out: Activity; outline: as §1
# [17] = test system: NCI-H322M; assay: Growth inhibition of human NCI-H322M cells assessed as cell growth at 10^-5 M after 48 hrs by sulforhodamine B assay relative to control; assay type: functional; conditions: read-out: Activity; outline: as §1
SMILES,growth at 10 µM [1] [%],growth at 10 µM [2] [%],growth at 10 µM [3] [%],growth at 10 µM [4] [%],growth at 10 µM [5] [%],Ki [6] [µM],growth at 10 µM [7] [%],growth at 10 µM [8] [%],growth at 10 µM [9] [%],growth at 10 µM [10] [%],Ki [11] [µM],growth at 10 µM [12] [%],growth at 10 µM [13] [%],growth at 10 µM [14] [%],Ki [15] [µM],growth at 10 µM [16] [%],growth at 10 µM [17] [%]
Cc1ccc(-c2csc(=N)n2CC(=O)N2CCN(c3ccccc3)CC2)cc1,92.6,95.3,88.2,109,92.2,10.8,94.5,118,101,104,4.29,105,85.9,100,1.03,85.2,99.7
N=c1scc(-c2ccc(Cl)cc2)n1CC(=O)N1CCN(c2ccccc2)CC1,98,89.6,106,105,92.2,11.1,87,107,97.9,96.8,0.093,101,98.1,84.8,3.07,99.8,99.8
N=c1scc(-c2ccccc2)n1CC(=O)N1CCN(c2ccccc2)CC1,86.5,91.2,96.5,102,96.5,11.6,99.6,94.2,104,97,0.643,96.4,93.5,103,1.6,101,92.6
CC(=O)N1CCN(C(=O)Cn2c(-c3ccc(C)cc3)csc2=N)CC1,93,85,105,106,80.6,24,73,121,98.8,90.6,1.64,103,74.2,84.3,2.84,87.4,108
CC(=O)N1CCN(C(=O)Cn2c(-c3ccc(Cl)cc3)csc2=N)CC1,95.5,85.9,104,97,85.3,24.2,77,133,94.4,86.5,0.607,101,81.9,72,2.28,88.6,90.4
